The record followed here is ChEMBL document CHEMBL6134855, “Peptidomimetics Activating the Proteasome: A New Perspective for Parkinson's Treatment” (J Med Chem, 2025).

Data set [1] relates to HEK-293T. The experiment in a line: Cytotoxicity in HEK293T cells assessed as cell viability at 1 to 10 uM incubated for 24 hrs by MTT assay relative to control. It is filed as toxicity, cell-based. To be noted: human, dose 1-10 µM. A digest of the protocol:
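HEK293T cells grown 2 days, then medium replaced with compound at 1, 10, 25, 50 or 100 μM for 24 h. MTT added, formazan dissolved in DMSO, absorbance read at 570 nm. Mean of three biological replicates vs control, one-way ANOVA.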
On the technique in general: Tetrazolium assays rely on reduction of a dye to a coloured formazan, in cell work by metabolically active cells.

Data set [2] relates to HEK-293T. The experiment in a line: Cytotoxicity against HEK293T cells assessed as cell viability at 10 uM measured after 3 hrs by Hoechst 33342 staining based analysis. The data set is classed as toxicity. To be noted: human. A digest of the protocol: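 HEK293T cells in DMEM/10% FBS, seeded 3 × 10^4 per well and grown 48 h, then given 10 μM NBD-labelled modulators for 3 h. Hoechst 33342 added for the final 30 min. Cells washed with PBS and imaged by fluorescence microscopy (NBD and Hoechst channels). Three independent replicates.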

For another data set, the system named is Primary cortical neuron. Briefly: Activation of 20S proteasome in mouse Primary cortical neuron cells assessed as reduction in alpha-synuclein level at 2.5 uM incubated for 7 days. The note with it: filed as activator, time 7.0 day. The data set is classed as cell-based. The procedure, abridged: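 E16–E17 CD1 mouse cortical neurons cultured in Neurobasal A with B-27 and GlutaMAX. Treated at DIV7 with 2.5 μM activator for 7 days; lysed at DIV14, protein by BCA. α-Synuclein quantified by Simple Western Jess automated immunoblot with total-protein normalization. n = 3 biological replicates.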

The subject of data set [3] is Hippocampal neuron. Briefly: Neuroprotective activity in mouse Hippocampal neuron cells assessed as decrease in Lewy body-like aggregates at 0.5 to 2.5 uM pretreated with alpha-synuclein followed by compound addition measured after 7 days by immunostaining analysis. It is filed as functional, cell-based. To be noted: dose 0.5-2.5 µM, time 7.0 day. A digest of the protocol:
(§1)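 E16.0 mouse hippocampal neurons, 25,000 per well, poly-L-lysine coated, Neurobasal/B27. Day 8: sonicated mouse α-synuclein PFFs added (2.5 μg/mL final; PBS for controls). Modulator (0.5 or 2.5 μM) added 1 h later. Day 15: PFA fixation; immunostaining for pS129-αsyn and NeuN plus DAPI; automated imaging. 3 biological, 9–11 technical replicates.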

Data set [4] deals with Hippocampal neuron. Briefly: Neuroprotective activity in mouse Hippocampal neuron cells assessed as increase in cell number at 0.5 to 5 uM pretreated with preformed fibrils followed by compound treatment measured after 7 days by DAPI staining/NeuN protein immunostaining analysis. To be noted: dose 0.5-5 µM, time 7.0 day. The data set is classed as functional, cell-based.
Data set [5] has as its system Hippocampal neuron. Briefly: Activation of 20S proteasome in mouse Hippocampal neuron cells assessed as reduction in alpha-synuclein aggregation measured after 7 days by DAPI staining based immunofluorescence analysis. It is filed as cell-based. To be noted: filed as activator, dose 0.5-5 µM, time 7.0 day.
Data set [6] deals with Hippocampal neuron. Briefly: Neuroprotective activity in mouse Hippocampal neuron cells assessed as neuron viability at 0.5 to 2.5 uM pretreated with alpha-synuclein followed by compound addition measured after 7 days by immunostaining analysis. It is filed as functional, cell-based. To be noted: dose 0.5-2.5 µM, time 7.0 day. The procedure, abridged: as §1
A short description of data set [7]: Permeability of compound in PBS incubated for 22 hrs by PAMPA-BBB assay. It is filed as ADME. A digest of the protocol: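 PAMPA-BBB with a 2% porcine brain lipid membrane. Compounds were diluted from 10 mM aqueous stocks to 500 μM in 0.1 M PBS containing 5% DMSO and incubated 22 h at 37 °C with shaking at 250 rpm. Read-out was fluorescence after reaction with 0.02% fluorescamine (absorbance at 290 nm for propranolol). Pe calculated as linear permeation velocity. Three biological replicates.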
(PAMPA measures passive passage across an artificial lipid membrane.)

Data set [8] can be described thus: Proteolytic stability of compound in human plasma assessed as protease-mediated degradation by measuring compound remaining at 200 uM incubated for 30 mins by UHPLC analysis. To be noted: read-out: Stability. It is filed as ADME, cell-free. A digest of the protocol:
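Compound (200 μM final, dissolved in water) incubated in human serum at 37 °C for 30 min. Samples every 5 min quenched 1:1 with 6% TCA and centrifuged. Supernatant analysed by UHPLC (UV 223 nm) for intact compound; cleavage sites identified by MS.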

The nature of data set [9]: Cytotoxicity in HEK293T cells assessed as cell viability at 100 uM incubated for 24 hrs by MTT assay relative to control. It is filed as toxicity, cell-based, HEK-293T. To be noted: human, read-out: Activity. The procedure, abridged: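 HEK293T cells grown in complete medium for 2 days, then the medium was replaced with compound at 1, 10, 25, 50 or 100 μM for 24 h. MTT was added, formazan dissolved in DMSO, and absorbance read at 570 nm. Mean of three biological replicates, compared with untreated control.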

For data set [10], the target named is T1, 20S proteasome (Homo sapiens) (UniProt P49721+P20618+P28074+P28062+P28065+P28072+P25786+P25787+P25788+P25789+P28066+P60900+O14818+Q8TAA3+P40306+A5LHX3+P49720+P28070+Q99436). The experiment in a line: Activation of human erythrocyte-derived 20S proteasome chymotrypsin-like activity using Suc-LLVY-AMC as substrate assessed as fold increase in activity at 1 uM measured every two mins for 60 mins by fluorescence based analysis relative to control. The note with it: filed as activator. A digest of the protocol: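 h20S proteasome 0.002 mg/mL (2.8 nM) in 50 mM Tris/HCl pH 8.0, 2% DMSO final. Suc-LLVY-AMC 100 μM final. Modulators 1.0–50 μM (TAT/6R constructs 0.5–10 μM). AMC fluorescence ex 380/em 460 nm read every 2 min for 60 min at 37 °C. Activity relative to DMSO-treated latent proteasome (100%); ≥3 replicates.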

Data set [11] addresses T1, 20S proteasome (Homo sapiens). The experiment in a line: Activation of 20S proteasome chymotrypsin-like activity in HEK293T cell lysate using Suc-LLVY-AMC as substrate assessed as fold increase in activity at 5 uM by fluorescence based analysis relative to control. The data set is classed as subcellular. To be noted: filed as activator. A digest of the protocol:
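Chymotrypsin-like activity read with Suc-LLVY-AMC. 1 μM bortezomib as negative control. Fold activity vs vehicle control; at least three independent replicates, one-way ANOVA with Tukey.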

The target is the same in data set [12]. The experiment in a line: Activation of human 20S proteasome assessed as tau degradation at 10 uM by SDS-PAGE analysis relative to control. The data set is classed as protein-complex assay. To be noted: filed as activator, time 1.5 hrs.
The target is the same in data set [13]. The experiment in a line: Activation of human 20S proteasome assessed as alpha-synuclein degradation by measuring residual activity at 10 uM by SDS-PAGE analysis relative to control. The data set is classed as protein-complex assay. To be noted: filed as activator, time 1.5 hrs.
Data set [14] shares this target. The experiment in a line: Activation of human erythrocyte-derived 20S proteasome trypsin-like activity using Boc-LRR-AMC as substrate at 0.5 to 10 uM measured every two mins for 60 mins by fluorescence based analysis. To be noted: filed as activator, dose 0.5-10 µM.
For data set [15] the target is unchanged. The experiment in a line: Activation of human erythrocyte-derived 20S proteasome trypsin-like activity using Boc-LRR-AMC as substrate at 1.0 to 50 uM measured every two mins for 60 mins by fluorescence based analysis. The note with it: dose 1-50 µM.
For data set [16] the target is unchanged. The experiment in a line: Activation of human erythrocyte-derived 20S proteasome chymotrypsin-like activity using Suc-LLVY-AMC as substrate at 1.0 to 50 uM measured every two mins for 60 mins by fluorescence based analysis. The note with it: filed as activator, dose 1-50 µM.
A short description of data set [17]: Effect on secondary structure of drug in water at 2 mg/ml assessed as alpha-helical conformation by CD analysis. It is filed as physicochemical. The note with it: buffer.
Data set [18] deals with T1, 20S proteasome (Homo sapiens). The experiment in a line: Activation of human erythrocyte-derived 20S proteasome caspase-like activity using Z-LLE-AMC as substrate at 1.0 to 50 uM measured every two mins for 60 mins by fluorescence based analysis. To be noted: filed as activator, dose 1-50 µM. The procedure, abridged: (§2)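 Latent human 20S proteasome (0.002 mg/mL, 2.8 nM) in 50 mM Tris/HCl pH 8.0 with 2% DMSO. AMC substrates at 100 μM final (ex 380/em 460 nm); Dabcyl-EDANS at 15 μM final (ex 335/em 493 nm). Modulators at 1.0–50 μM; TAT- or 6R-containing constructs at 0.5–10 μM. Read every 2 min for 60 min at 37 °C. Activity relative to DMSO-treated proteasome (100%). ≥3 independent replicates.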

Data set [19] has the same target. Briefly: Activation of human erythrocyte-derived 20S proteasome using Dabcyl-EDANS as FRET-type substrate at 1.0 to 50 uM measured every two mins for 60 mins by fluorescence based analysis. It is filed as cell-based. The note with it: filed as activator, dose 1-50 µM. The procedure, abridged:
as §2

Data set [20] shares this target. Briefly: Activation of human erythrocyte-derived 20S proteasome using Dabcyl-EDANS as FRET-type substrate at higher concentration measured every two mins for 60 mins by fluorescence based analysis. It is filed as cell-based. The note with it: filed as activator. The procedure, abridged:
as §2

Structures are written as SMILES. Active and inactive are the calls of the source. The rule behind the calls is not given here. Where a SMILES comes first, the peptide text is derived from it. [ ]: non-standard residue; d: D form. NMeR = CN[C@@H](CCCNC(=N)N)C(=O)O; NMeS = CN[C@@H](CO)C(=O)O

With `C[C@@H](O)[C@H](NC(=O)[C@H](Cc1ccccc1)NC(=O)[C@H](Cc1ccc(O)cc1)NC(=O)CN(CCCCN)C(=O)[C@H](CCCNC(=N)N)NC(=O)[C@H](CCCNC(=N)N)NC(=O)[C@H](CCCNC(=N)N)NC(=O)[C@H](CCNC(=N)N)NC(=O)[C@H](CCCNC(=N)N)NC(=O)[C@@H](N)CCCNC(=N)N)C(=O)NCC(=O)N[C@@H](CO)C(=O)N[C@@H](CCCCN)C(=O)N[C@@H](CC(=O)O)C(=O)N[C@@H](Cc1c[nH]c2ccccc12)C(=O)N[C@@H](CCCNC(=N)N)C(=O)N[C@@H](CO)C(=O)N[C@@H](Cc1ccc(O)cc1)C(=O)N[C@@H](Cc1ccc(O)cc1)C(=O)N[C@@H](CO)C(=O)O`, the Activity result in the data set with HEK-293T [1] is “Non-toxic”; in the data set on HEK-293T [2] it was “Non-toxic”; with Hippocampal neuron [5] it was “Dose-dependent-effect”. For the same molecule, the result in the data set with Primary cortical neuron, with Hippocampal neuron [3], with Hippocampal neuron [4] and in the data set on Hippocampal neuron [6] was Active. The permeability entry in data set [7] is reported as “Permeable”. Moreover, the remaining at 0.5 h, 200 µM in [8] was over 60%. Also, the viability at 24 h, 100 µM in data set [9] was about 50%.

Turning to `C[C@@H](O)[C@H](NC(=O)[C@H](Cc1ccccc1)NC(=O)[C@H](Cc1ccc(O)cc1)NC(=O)CN(CCCCN)C(=O)[C@H](CCCNC(=N)N)NC(=O)[C@H](CCCNC(=N)N)NC(=O)[C@H](CCCNC(=N)N)NC(=O)[C@H](CCC(N)=O)NC(=O)[C@H](CCCNC(=N)N)NC(=O)[C@H](CCCNC(=N)N)NC(=O)[C@H](CCCCN)NC(=O)[C@H](CCCCN)NC(=O)[C@@H](N)CCCNC(=N)N)C(=O)NCC(=O)N[C@@H](CO)C(=O)N[C@@H](CCCCN)C(=O)N[C@@H](CC(=O)O)C(=O)N[C@@H](Cc1c[nH]c2ccccc12)C(=O)N[C@@H](CCCNC(=N)N)C(=O)N[C@@H](CO)C(=O)N[C@@H](Cc1ccc(O)cc1)C(=O)N[C@@H](Cc1ccc(O)cc1)C(=O)N[C@@H](CO)C(=O)O`, the Activity entry in the data set with HEK-293T [1] is “Non-toxic”; with HEK-293T [2], “Non-toxic”; in [12], over 90%; in data set [13], under 40%. The outcome (in the data set on Primary cortical neuron; in the data set with Hippocampal neuron [3]; in the data set with Hippocampal neuron [4]; in the data set on Hippocampal neuron [6]; in [14]) was Active. Besides, the fold change (FC) in [10] turned out to be 16; in data set [11], 4. The permeability entry in data set [7] is “Permeable”. For the same molecule, in [8], the remaining at 0.5 h, 200 µM is over 60%.

`C[C@@H](O)[C@H](NC(=O)[C@H](Cc1ccccc1)NC(=O)[C@H](Cc1ccc(O)cc1)NC(=O)[C@@H](N)CCCCN)C(=O)NCC(=O)N[C@@H](CO)C(=O)N[C@@H](CCCCN)C(=O)N[C@@H](CC(=O)O)C(=O)N[C@@H](Cc1c[nH]c2ccccc12)C(=O)N(C)[C@@H](CCCNC(=N)N)C(=O)N(C)[C@@H](CO)C(=O)N[C@@H](Cc1ccc(O)cc1)C(=O)N[C@@H](Cc1ccc(O)cc1)C(=O)N[C@@H](CO)C(=O)O` (H-KYFTGSKDW[NMeR][NMeS]YYS-OH): the outcome in [15] was inactive. The Activity entry in data set [16] is given as “Active; Lower Capacity Of Activation Is Observed”; in [17], “Active”; in data set [18] it was “Moderate_effect”. The outcome in data set [19] and in [20] was Active.
